Source: ChEMBL document CHEMBL1158092, “Discovery, synthesis, and insecticidal activity of cycloaspeptide E” (2006)
Values after ≈ are worked out from the molar mass of the structure shown. Active and inactive are the calls of the source. No cut-off for these calls is given here. Where a SMILES comes first, the peptide text is derived from it.

Columns and labels:
Spodoptera exigua [1] = assay: Insecticidal activity against beet armyworm eggs assessed as inhibition of insect growth at 28 degC after 6 days by lepidopteran diet assay; assay type: functional; settings: 144 h
In short: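 Beet armyworm eggs (8-10 per well) on artificial diet in 96-well plates. Test samples were applied in acetone-water (50:50), dried onto the diet surface, and tested at 0.98-500 ppm (of diet weight) in 2-fold steps. Plates were incubated 6 days at 28 °C. Value is the minimum concentration inhibiting growth relative to untreated control.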

Spodoptera exigua [2] = assay: Insecticidal activity against beet armyworm assessed as circling dosed by ingestion from leaf after 18 hrs by lepidopteran limited ingestion exposure assay; assay type: functional, organism-based
Trichoplusia ni [3] = assay: Insecticidal activity against cabbage looper assessed as body tremors dosed by ingestion from leaf after 18 hrs by lepidopteran limited ingestion exposure assay; assay type: functional, organism-based
Trichoplusia ni [4] = assay: Insecticidal activity against cabbage looper assessed as mortality dosed by ingestion from leaf after 24 hrs by lepidopteran limited ingestion exposure assay; assay type: functional
In short: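 Cabbage leaf disks (0.25 cm²) were each treated with 1 µL of a 5 mg/mL acetone solution and dried. Each disk was offered to one of six cabbage looper larvae for 24 h, held individually under ambient lab conditions. Solvent and untreated disk controls were included. Afterwards, mortality, intoxication symptoms and disk consumption were noted, and larvae were given artificial diet.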

Spodoptera exigua [5] = assay: Insecticidal activity against fourth instar beet armyworm assessed as body tremors and partial paralysis after 1 hrs by BAW injection assay; assay type: functional, organism-based
Trichoplusia ni [6] = assay: Insecticidal activity against 3/4th instar cabbage looper assessed as intoxication topically dosed at 5 ug/larva after 24 hrs by lepidopteran topical assay
Spodoptera exigua [7] = assay: Insecticidal activity against 3/4th instar beet armyworm assessed as intoxication and mortality topically dosed at 5 ug/larva after 24 hrs by lepidopteran topical assay
Spodoptera exigua [8] = assay: Insecticidal activity against 3/4th instar beet armyworm assessed as intoxication and mortality topically dosed at 2.5 ug/larva after 24 hrs by lepidopteran topical assay; assay type: functional, organism-based
Trichoplusia ni [9] = assay: Insecticidal activity against 3/4th instar cabbage looper assessed as intoxication topically dosed at 2.5 ug/larva after 24 hrs by lepidopteran topical assay; assay type: functional
Spodoptera exigua [10] = assay: Insecticidal activity against fourth instar beet armyworm assessed as body tremors and partial paralysis after 3 to 6 hrs by BAW injection assay; assay type: functional
Spodoptera exigua [11] = assay: Insecticidal activity against fourth instar beet armyworm assessed as body tremors and partial paralysis after 24 hrs by BAW injection assay; assay type: functional, organism-based
In short: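 Six fourth-instar beet armyworm were each injected with 0.5 µL of a 20 mg/mL acetone solution (10 µg/insect). Solvent-only and untreated controls were included. Larvae were held singly with artificial diet under ambient conditions. Intoxication symptoms were scored at 1, 24 and 48 h, and mortality at 48 h.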

Row | Compound | MIC (Spodoptera exigua [1]) | Activity (Spodoptera exigua [2]) | Activity (Trichoplusia ni [3]) | Activity (Trichoplusia ni [4]) | Activity (Spodoptera exigua [5]) | Activity (Trichoplusia ni [6]) | Activity (Spodoptera exigua [7]) | Activity (Spodoptera exigua [8]) | Activity (Trichoplusia ni [9]) | Activity (Spodoptera exigua [10]) | Activity (Spodoptera exigua [11])
1 | CC(C)C[C@@H]1NC(=O)[C@H](Cc2ccccc2)N(C)C(=O)[C@H](C)NC(=O)c2ccccc2NC(=O)[C@H](Cc2ccc(O)cc2)N(C)C1=O [CYCLOASPEPTIDE A] (HELM PEPTIDE1{[O=C(c1ccccc1N[*:1])[*:2]].A.[meF].L.[meY]}$PEPTIDE1,PEPTIDE1,1:R1-5:R2$$$V2.0) | > 500 µg/mL | Active | Active | inactive | inactive | inactive | inactive |  |  |  | 
2 | CC(C)C[C@@H]1NC(=O)[C@H](Cc2ccccc2)N(C)C(=O)[C@H](C)NC(=O)c2ccccc2NC(=O)[C@H](Cc2ccccc2)N(C)C1=O [CYCLOASPEPTIDE E] (HELM PEPTIDE1{[O=C(c1ccccc1N[*:1])[*:2]].A.[meF].L.[meF]}$PEPTIDE1,PEPTIDE1,1:R1-5:R2$$$V2.0) | 10 µg/mL (≈ 16 µM) | Active | Active | 15% |  |  |  | inactive | 50% | 85% | inactive
3 | CC[C@H]1CCC[C@H](O[C@H]2CC[C@H](N(C)C)[C@@H](C)O2)[C@@H](C)C(=O)C2=C[C@@H]3[C@@H](C=C[C@@H]4C[C@@H](O[C@@H]5O[C@@H](C)[C@H](OC)[C@@H](OC)[C@H]5OC)C[C@@H]34)[C@@H]2CC(=O)O1 [SPINOSYN A] | 0.02 µg/mL (≈ 0.0273 µM) |  |  |  |  |  |  |  |  |  | 
